# Results: ChEMBL document CHEMBL5058577, “EUbOPEN Chemogenomics Library 2 (Multiplex)” (2022)
# Test system: U2OS
# Assay: Multiplex assay against U2OS
# Format: toxicity, cell-based
# Details: human
# How it was run: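 On a CQ1 microscope at 37°C and 5% CO2, live cells were imaged after compound addition. They had been stained at seeding with Hoechst33342, BioTracker Green Microtubule Cytoskeleton Dye, MitoTracker Red and Annexin V Alexa Fluor 680. CellPathfinder machine-learning gating assigned cells to Hoechst high-intensity objects or normal cells, normal cells to healthy, pyknosed or fragmented nuclei, and pyknosed cells to mitotic or apoptotic. Tubulin, mitochondrial-mass and membrane-permeability phenotypes are per cents of healthy-nucleus cells.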
# [1] = 12 h, 1 µM, compound concentration 1 uM, replicate 1
# [2] = 12 h, 1 µM, compound concentration 1 uM, replicate 2
# [3] = 12 h, 10 µM, compound concentration 10 uM, replicate 1
# [4] = 12 h, 10 µM, compound concentration 10 uM, replicate 2
# [5] = 24 h, 1 µM, compound concentration 1 uM, replicate 1
# [6] = 24 h, 1 µM, compound concentration 1 uM, replicate 2
# [7] = 24 h, 10 µM, compound concentration 10 uM, replicate 1
# [8] = 24 h, 10 µM, compound concentration 10 uM, replicate 2
# [9] = 48 h, 1 µM, compound concentration 1 uM, replicate 1
# [10] = 48 h, 1 µM, compound concentration 1 uM, replicate 2
# [11] = 48 h, 10 µM, compound concentration 10 uM, replicate 1
# [12] = 48 h, 10 µM, compound concentration 10 uM, replicate 2
smiles,measurement,setting,value
O=C1[C@H](Cc2ccc(O)cc2)N2C(=O)CCN(C(=O)NCc3ccccc3)[C@H]2CN1Cc1cccc2ccccc12,Population Apoptotic (%),[1],91%
same,Population Fragmented Nuclei (%),[1],13%
same,Population Healthy Nuclei (%),[1],74%
same,Population Hoechst High Intensity Objects (%),[1],4%
same,Population Membrane Permeable-Phenotype (%),[1],4%
same,Population Mitochondria Different-Phenotype (%),[1],1%
same,Population Mitotic Cells (%),[1],8%
same,Population Normal (%),[1],96%
same,Population Pyknosed Nuclei (%),[1],12%
same,Population Tubulin-Different-Phenotype (%),[1],1%
same,Total Cell Count,[1],200
same,Population Apoptotic (%),[2],84%
same,Population Fragmented Nuclei (%),[2],21%
same,Population Healthy Nuclei (%),[2],66%
same,Population Hoechst High Intensity Objects (%),[2],0%
same,Population Membrane Permeable-Phenotype (%),[2],5%
same,Population Mitochondria Different-Phenotype (%),[2],8%
same,Population Mitotic Cells (%),[2],15%
same,Population Normal (%),[2],99%
same,Population Pyknosed Nuclei (%),[2],11%
same,Population Tubulin-Different-Phenotype (%),[2],4%
same,Total Cell Count,[2],113
same,Population Apoptotic (%),[3],60%
same,Population Fragmented Nuclei (%),[3],32%
same,Population Healthy Nuclei (%),[3],50%
same,Population Hoechst High Intensity Objects (%),[3],3%
same,Population Membrane Permeable-Phenotype (%),[3],55%
same,Population Mitochondria Different-Phenotype (%),[3],35%
same,Population Mitotic Cells (%),[3],40%
same,Population Normal (%),[3],96%
same,Population Pyknosed Nuclei (%),[3],17%
same,Population Tubulin-Different-Phenotype (%),[3],55%
same,Total Cell Count,[3],207
same,Population Apoptotic (%),[4],72%
same,Population Fragmented Nuclei (%),[4],19%
same,Population Healthy Nuclei (%),[4],67%
same,Population Hoechst High Intensity Objects (%),[4],6%
same,Population Membrane Permeable-Phenotype (%),[4],38%
same,Population Mitochondria Different-Phenotype (%),[4],47%
same,Population Mitotic Cells (%),[4],27%
same,Population Normal (%),[4],93%
same,Population Pyknosed Nuclei (%),[4],13%
same,Population Tubulin-Different-Phenotype (%),[4],43%
same,Total Cell Count,[4],88
same,Population Apoptotic (%),[5],80%
same,Population Fragmented Nuclei (%),[5],13%
same,Population Healthy Nuclei (%),[5],73%
same,Population Hoechst High Intensity Objects (%),[5],2%
same,Population Membrane Permeable-Phenotype (%),[5],4%
same,Population Mitochondria Different-Phenotype (%),[5],1%
same,Population Mitotic Cells (%),[5],19%
same,Population Normal (%),[5],97%
same,Population Pyknosed Nuclei (%),[5],13%
same,Population Tubulin-Different-Phenotype (%),[5],2%
same,Total Cell Count,[5],242
same,Population Apoptotic (%),[6],88%
same,Population Fragmented Nuclei (%),[6],14%
same,Population Healthy Nuclei (%),[6],71%
same,Population Hoechst High Intensity Objects (%),[6],1%
same,Population Membrane Permeable-Phenotype (%),[6],7%
same,Population Mitochondria Different-Phenotype (%),[6],5%
same,Population Mitotic Cells (%),[6],11%
same,Population Normal (%),[6],98%
same,Population Pyknosed Nuclei (%),[6],14%
same,Population Tubulin-Different-Phenotype (%),[6],4%
same,Total Cell Count,[6],127
same,Population Apoptotic (%),[7],65%
same,Population Fragmented Nuclei (%),[7],34%
same,Population Healthy Nuclei (%),[7],42%
same,Population Hoechst High Intensity Objects (%),[7],3%
same,Population Membrane Permeable-Phenotype (%),[7],25%
same,Population Mitochondria Different-Phenotype (%),[7],23%
same,Population Mitotic Cells (%),[7],34%
same,Population Normal (%),[7],96%
same,Population Pyknosed Nuclei (%),[7],22%
same,Population Tubulin-Different-Phenotype (%),[7],25%
same,Total Cell Count,[7],214
same,Population Apoptotic (%),[8],85%
same,Population Fragmented Nuclei (%),[8],29%
same,Population Healthy Nuclei (%),[8],54%
same,Population Hoechst High Intensity Objects (%),[8],5%
same,Population Membrane Permeable-Phenotype (%),[8],36%
same,Population Mitochondria Different-Phenotype (%),[8],38%
same,Population Mitotic Cells (%),[8],14%
same,Population Normal (%),[8],94%
same,Population Pyknosed Nuclei (%),[8],16%
same,Population Tubulin-Different-Phenotype (%),[8],42%
same,Total Cell Count,[8],91
same,Population Apoptotic (%),[9],81%
same,Population Fragmented Nuclei (%),[9],15%
same,Population Healthy Nuclei (%),[9],73%
same,Population Hoechst High Intensity Objects (%),[9],3%
same,Population Membrane Permeable-Phenotype (%),[9],2%
same,Population Mitochondria Different-Phenotype (%),[9],2%
same,Population Mitotic Cells (%),[9],18%
same,Population Normal (%),[9],96%
same,Population Pyknosed Nuclei (%),[9],11%
same,Population Tubulin-Different-Phenotype (%),[9],3%
same,Total Cell Count,[9],326
same,Population Apoptotic (%),[10],95%
same,Population Fragmented Nuclei (%),[10],16%
same,Population Healthy Nuclei (%),[10],67%
same,Population Hoechst High Intensity Objects (%),[10],5%
same,Population Membrane Permeable-Phenotype (%),[10],3%
same,Population Mitochondria Different-Phenotype (%),[10],0%
same,Population Mitotic Cells (%),[10],4%
same,Population Normal (%),[10],94%
same,Population Pyknosed Nuclei (%),[10],15%
same,Population Tubulin-Different-Phenotype (%),[10],5%
same,Total Cell Count,[10],168
same,Population Apoptotic (%),[11],82%
same,Population Fragmented Nuclei (%),[11],37%
same,Population Healthy Nuclei (%),[11],43%
same,Population Hoechst High Intensity Objects (%),[11],5%
same,Population Membrane Permeable-Phenotype (%),[11],28%
same,Population Mitochondria Different-Phenotype (%),[11],16%
same,Population Mitotic Cells (%),[11],17%
same,Population Normal (%),[11],94%
same,Population Pyknosed Nuclei (%),[11],19%
same,Population Tubulin-Different-Phenotype (%),[11],19%
same,Total Cell Count,[11],252
same,Population Apoptotic (%),[12],81%
same,Population Fragmented Nuclei (%),[12],33%
same,Population Healthy Nuclei (%),[12],46%
same,Population Hoechst High Intensity Objects (%),[12],4%
same,Population Membrane Permeable-Phenotype (%),[12],22%
same,Population Mitochondria Different-Phenotype (%),[12],20%
same,Population Mitotic Cells (%),[12],18%
same,Population Normal (%),[12],95%
same,Population Pyknosed Nuclei (%),[12],20%
same,Population Tubulin-Different-Phenotype (%),[12],18%
same,Total Cell Count,[12],111
